Experimental data published in ChEMBL document CHEMBL4613314, “Exploring the Implication of DDX3X in DENV Infection: Discovery of the First-in-Class DDX3X Fluorescent Inhibitor” (ACS Med Chem Lett, 2020).
Activity calls are given as the source filed them. No cut-off for these calls is given here.

Tests used:
[1] = target: T1, ATP-dependent RNA helicase DDX3X (Homo sapiens, UniProt O00571); test: Inhibition of recombinant full length human His-tagged DDX3X expressed in Escherichia coli using dsRNA as substrate measured after 40 mins in presence of ATP by FRET assay
Target sequence in this assay (O00571 whole entry): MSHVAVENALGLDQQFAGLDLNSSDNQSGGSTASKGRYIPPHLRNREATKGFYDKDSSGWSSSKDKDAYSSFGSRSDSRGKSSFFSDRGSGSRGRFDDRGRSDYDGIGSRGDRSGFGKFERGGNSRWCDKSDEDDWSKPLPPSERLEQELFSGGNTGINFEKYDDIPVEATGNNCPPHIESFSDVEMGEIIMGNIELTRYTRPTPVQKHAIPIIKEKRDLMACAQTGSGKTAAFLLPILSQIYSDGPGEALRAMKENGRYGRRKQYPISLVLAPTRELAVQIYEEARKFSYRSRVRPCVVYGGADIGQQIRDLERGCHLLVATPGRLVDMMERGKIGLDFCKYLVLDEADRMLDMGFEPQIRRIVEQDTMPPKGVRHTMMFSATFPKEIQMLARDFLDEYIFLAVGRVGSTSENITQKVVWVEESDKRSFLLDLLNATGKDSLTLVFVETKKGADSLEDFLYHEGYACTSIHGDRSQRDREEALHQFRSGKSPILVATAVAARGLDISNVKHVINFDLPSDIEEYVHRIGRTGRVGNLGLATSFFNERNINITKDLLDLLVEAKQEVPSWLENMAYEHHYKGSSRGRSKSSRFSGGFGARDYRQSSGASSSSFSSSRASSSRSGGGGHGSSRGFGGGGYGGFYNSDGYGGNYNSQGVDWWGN

[2] = Cytotoxicity against human HuH7 cells assessed as reduction in cell viability by measuring ATP level measured after 72 hrs by CellTiter-Glo luminescent assay; type: cell-based, Huh-7
Method in brief: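 Huh-7 cells; viable cell number determined from cellular ATP content by CellTiter-Glo 2.0 luminescence; CC50 derived.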

in vitro = settings: human
dengue virus type 2 [3] = test: Antiviral activity against Dengue virus serotype 2 New Guinea C infected at 50 TCID50 in human HuH7 cells assessed as inhibition of viral replication and 72 hrs later re-infected pre-seeded HuH7 cells with viral supernatant collected from previous infected and measured after 72 hrs by immunodetection assay; type: functional, organism-based; settings: Huh-7, 72 h
Method in brief: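 Huh-7 cells infected with 50 TCID50 DENV-2 in presence of serial compound dilutions; after 72 h supernatants used to infect preseeded Huh-7 cells for a second infection cycle; replication read after further 72 h by immunoenzymatic assay with monoclonal antibody to conserved viral E antigen region. IC50 from at least two experiments, mean ± SD.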

dengue virus type 2 [4] = test: Antiviral activity against Dengue virus serotype 2 New Guinea C infected at 100 TCID50 in human HuH7 cells assessed as reduction in number of dsRNA positive cells at 0.1 to 20 uM measured up to 24 hrs by Alexa fluor 488 dye based confocal microscopy; type: functional, organism-based; settings: Huh-7
dengue virus type 2 [5] = test: Antiviral activity against Dengue virus serotype 2 New Guinea C infected at 100 TCID50 in human HuH7 cells assessed as cytopathic effect by measuring increase in viable cells at 0.1 to 20 uM measured up to 24 hrs by Alexa fluor 488 based confocal microscopy; type: functional, organism-based; settings: Huh-7
dengue virus type 2 [6] = test: Antiviral activity against Dengue virus serotype 2 New Guinea C infected at 100 TCID50 in human HuH7 cells assessed as reduction in number of NS3 positive cells at 0.1 to 20 uM measured up to 24 hrs by Alexa fluor 488 dye based confocal microscopy; type: functional, organism-based; settings: Huh-7
dengue virus type 2 [7] = test: Antiviral activity against Dengue virus serotype 2 New Guinea C infected at 100 TCID50 in human HuH7 cells assessed as reduction in number of NS5 positive cells at 0.1 to 20 uM measured up to 24 hrs by Alexa fluor 488 dye based confocal microscopy; type: functional, organism-based; settings: Huh-7
dengue virus type 2 [8] = test: Antiviral activity against Dengue virus serotype 2 New Guinea C infected at 100 TCID50 in human HuH7 cells assessed as increase in viable cells at 20 uM measured at 48 to 72 hrs post-infection by Alexa fluor 488 dye based confocal microscopy; type: functional, organism-based; settings: Huh-7
Method in brief: (§1)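 DENV-2-infected Huh-7 cells (100 TCID50) treated with fluorescent inhibitor at 20 μM; immunostained for DDX3X or NS5 and examined by confocal microscopy over time up to 72 h p.i.; viable cell number and NS5-positive cell number scored.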

[9] = target: T1, ATP-dependent RNA helicase DDX3X; test: Induction of DDX3X recruitment in human HuH7 cells infected with 100 TCID50 of Dengue virus serotype 2 New Guinea C assessed as increase in DDX3X expression in perinuclear region at 20 uM measured at 48 to 72 hrs post-infection by Alexa fluor 488 dye based confocal microscopy; type: cell-based; settings: Huh-7; method in brief: as §1
Target sequence in this assay (O00571 2-662 limits assumed): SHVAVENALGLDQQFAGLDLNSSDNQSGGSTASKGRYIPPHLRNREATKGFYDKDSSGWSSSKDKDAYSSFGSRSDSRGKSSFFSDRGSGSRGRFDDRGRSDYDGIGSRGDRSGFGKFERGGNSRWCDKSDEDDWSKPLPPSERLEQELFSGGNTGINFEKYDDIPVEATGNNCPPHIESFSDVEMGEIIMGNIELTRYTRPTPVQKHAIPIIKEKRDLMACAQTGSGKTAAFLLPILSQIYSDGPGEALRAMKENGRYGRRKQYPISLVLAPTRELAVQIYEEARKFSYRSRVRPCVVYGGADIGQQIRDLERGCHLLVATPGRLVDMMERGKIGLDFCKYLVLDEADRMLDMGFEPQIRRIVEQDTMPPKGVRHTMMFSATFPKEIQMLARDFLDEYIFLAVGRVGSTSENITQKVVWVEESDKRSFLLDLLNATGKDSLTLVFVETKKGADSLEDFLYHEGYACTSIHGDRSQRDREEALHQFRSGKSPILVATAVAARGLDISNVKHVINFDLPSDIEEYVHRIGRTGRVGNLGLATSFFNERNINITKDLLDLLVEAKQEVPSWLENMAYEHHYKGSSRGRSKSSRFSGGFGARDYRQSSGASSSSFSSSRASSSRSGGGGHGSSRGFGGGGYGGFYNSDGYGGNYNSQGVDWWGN

dengue virus type 2 [10] = test: Antiviral activity against Dengue virus serotype 2 New Guinea C infected at 100 TCID50 in human HuH7 cells assessed as cytoplasmic localization of NS5 followed by movement to nucleus at 20 uM measured at 6 hrs post-infection by […]; type: functional, organism-based; settings: Huh-7
dengue virus type 2 [11] = test: Antiviral activity against Dengue virus serotype 2 New Guinea C infected at 100 TCID50 in human HuH7 cells assessed as reduction of NS5 positive cells at 20 uM measured at 48 to 72 hrs post-infection by Alexa fluor 488 dye based confocal microscopy; type: functional, organism-based; settings: Huh-7; method in brief: as §1
[12] = target: T1, ATP-dependent RNA helicase DDX3X; test: Induction of DDX3X recruitment in human HuH7 cells infected with 100 TCID50 of Dengue virus serotype 2 New Guinea C assessed as colocalization of DDX3X in perinuclear region at 20 uM measured at 6 to 24 hrs post-infection by Alexa fluor 488 dye based confocal microscopy; type: cell-based; settings: Huh-7
Method in brief: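 Huh-7 cells infected with DENV-2 at 100 TCID50, treated with fluorescent inhibitor at 20 μM; fixed at 0, 6, 12 and 24 h p.i., permeabilized, immunostained for DDX3 or NS5 (Alexa Fluor 568 secondary) and examined by confocal microscopy for colocalization with the probe.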
Target sequence in this assay (O00571 2-662 limits assumed): as above

Row | Compound | IC50 [1] [µM] | CC50 at 72 h [2] [µM] | selectivity ratio at 72 h (in vitro; HuH7 cells) | IC50 (dengue virus type 2 [3]) [µM] | further results
1 | CCOCc1cn(-c2cccc(S(=O)(=O)Nc3ccccc3NS(C)(=O)=O)c2)nn1 | 0.08 | 87 | 10.5 | 8.3 | 
2 | CCOCc1cn(-c2cccc(S(=O)(=O)Nc3cccc(C(=O)OCC)c3)c2)nn1 | 0.005 | 100 | 23.2 | 4.3 | 
3 | CCOCc1cn(-c2cccc(S(=O)(=O)Nc3ccccc3N3CCOCC3)c2)nn1 | 0.06 | 100 | 18.9 | 5.3 | 
4 | CCOCc1cn(-c2cccc(S(=O)(=O)Nc3ccccc3C(F)(F)F)c2)nn1 |  | 150 |  | 2.6 | Activity (dengue virus type 2 [4]): Active; Activity (dengue virus type 2 [5]): Active; Activity (dengue virus type 2 [6]): Active; Activity (dengue virus type 2 [7]): Active
5 | CCCCc1cn(-c2cccc(S(=O)(=O)Nc3ccccc3OC)c2)nn1 | 0.18 | 79 |  | 6.3 | 
6 | CCOCc1cn(-c2cccc(S(=O)(=O)Nc3cccc(C(=O)O)c3)c2)nn1 |  | 7 |  | > 7 | 
7 | CC(=O)CCc1cn(-c2ccc(NC(=O)Nc3cccc(F)c3)cc2)nn1 | 2.4 | 20 | 64.7 | 0.3 | 
8 | CCCCc1cn(-c2ccc(NC(=O)Nc3ccccc3C)cc2)nn1 |  |  |  | 2.55 | 
9 | CCCCc1cn(-c2ccc(NC(=O)Nc3cccc(F)c3)cc2)nn1 | 0.6 | 200 | 19 | 10.5 | 
10 | CCCC(C)C(F)c1cn(-c2ccc(NC(=O)Nc3ccccc3C(F)(F)F)cc2)nn1 (stereo not given) | 1.05 |  |  |  | 
11 | O=C1OC2(c3ccc(O)cc3Oc3cc(O)ccc32)c2cc(NC(=S)NCCOCc3cn(-c4cccc(S(=O)(=O)Nc5ccccc5C(F)(F)F)c4)nn3)ccc21 |  | 140 |  | 28.2 | Activity (dengue virus type 2 [8]): Active; Activity [9]: Active; Activity (dengue virus type 2 [10]): Active; Activity (dengue virus type 2 [11]): Active; Activity [12]: Active
12 | CC(C)CCc1cn(-c2ccc(NC(=O)Nc3cccc(F)c3)cc2)nn1 |  | 200 | 80 | 2.5 | 
13 | CCOCc1cn(-c2ccc(NC(=O)Nc3cccc(F)c3)cc2)nn1 | 21.2 | 145 |  | > 145 | 
14 | Cc1ccccc1NC(=O)Nc1ccc(-n2cc(CCC(C)C)nn2)cc1 | 0.17 | 170 | 121 | 1.4 | 
15 | CCCCc1cn(-c2ccc(NC(=O)Nc3ccccc3NS(C)(=O)=O)cc2)nn1 | 0.06 | 35 | 14 | 2.5 | 
16 | NC(=O)c1ncn([C@@H]2O[C@H](CO)[C@@H](O)[C@H]2O)n1 [RIBAVIRIN] |  | 100 |  | 4 | selectivity ratio at 72 h (in vitro): 25
17 | COc1cc(-n2cc(CCC(C)C)nn2)ccc1NC(=O)Nc1ccccc1C(F)(F)F | 1.05 |  |  |  | 
18 | CC(C)CCc1cn(-c2ccc(NC(=O)Nc3ccc(F)cc3)cc2)nn1 | 1.9 |  |  |  | 
19 | CCCCc1cn(-c2cccc(S(=O)(=O)Nc3ccccc3C(F)(F)F)c2)nn1 |  | 18 | 3 | 6.1 | 
20 | CCCCc1cn(-c2cccc(S(=O)(=O)Nc3ccccc3O)c2)nn1 | 0.4 | 150 |  | 1.6 | 
21 | COc1cc(NC(=O)Nc2ccccc2C(F)(F)F)ccc1-n1cc(CCC(C)C)nn1 | 0.3 |  |  |  | 
22 | CC(C)CCc1cn(-c2ccc(NC(=O)Nc3ccccc3F)cc2)nn1 |  | 200 | 222 | 0.9 | 
23 | CCCCCCc1cn(-c2ccc(NC(=O)Nc3ccccc3C(F)(F)F)cc2)nn1 | 0.3 | 170 | 62.9 | 2.7 | 
24 | CC(C)OC(=O)[C@H](C)N[P@](=O)(OC[C@H]1O[C@@H](n2ccc(=O)[nH]c2=O)[C@](C)(F)[C@@H]1O)Oc1ccccc1 [SOFOSBUVIR] |  | 200 | 52.6 | 3.8 | 
25 | O=C(Nc1ccc(-n2cc(CF)nn2)cc1)Nc1ccccc1C(F)(F)F | 2.2 |  |  |  | 
26 | CCCCc1cn(-c2cccc(S(=O)(=O)Nc3cccc4cnccc34)c2)nn1 | 0.12 | 30 |  | 2.3 | 
